Data from ChEMBL document CHEMBL1137618, “Synthesis and structure-activity relationship studies of 3,6-diazabicyclo[3.2.0]heptanes as novel alpha4beta2 nicotinic acetylcholine receptor selective agonists” (J Med Chem, 2007).
pEC50, pKi: −log10 of the molar value.

Key:
[1] = Displacement of [3H]cytisine from neuronal nicotinic acetylcholine receptor in rat brain membrane; type: cell membranes
[2] = target: T1, Neuronal acetylcholine receptor; alpha4/beta2 (Homo sapiens, UniProt P17787+P43681); experiment: Agonist activity at recombinant human alpha-4-beta-2 nAChR expressed in HEK293 cells assessed as induction of calcium influx by FLIPR assay relative to nicotine; type: functional, cell-based
T1 sequence (P17787 whole entry): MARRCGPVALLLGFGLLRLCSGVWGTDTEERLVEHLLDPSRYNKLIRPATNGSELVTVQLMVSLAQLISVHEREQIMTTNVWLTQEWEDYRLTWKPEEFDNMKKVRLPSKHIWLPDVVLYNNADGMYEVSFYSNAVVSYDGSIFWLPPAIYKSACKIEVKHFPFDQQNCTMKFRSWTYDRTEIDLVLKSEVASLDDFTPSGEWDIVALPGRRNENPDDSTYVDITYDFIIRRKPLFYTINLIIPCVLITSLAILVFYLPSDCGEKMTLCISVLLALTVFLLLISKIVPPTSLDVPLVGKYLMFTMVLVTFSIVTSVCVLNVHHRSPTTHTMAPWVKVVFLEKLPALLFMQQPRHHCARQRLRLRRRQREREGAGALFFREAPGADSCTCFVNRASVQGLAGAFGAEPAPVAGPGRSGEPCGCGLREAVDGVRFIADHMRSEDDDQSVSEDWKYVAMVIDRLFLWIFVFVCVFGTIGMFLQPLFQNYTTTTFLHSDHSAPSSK
T1 sequence (P43681 whole entry): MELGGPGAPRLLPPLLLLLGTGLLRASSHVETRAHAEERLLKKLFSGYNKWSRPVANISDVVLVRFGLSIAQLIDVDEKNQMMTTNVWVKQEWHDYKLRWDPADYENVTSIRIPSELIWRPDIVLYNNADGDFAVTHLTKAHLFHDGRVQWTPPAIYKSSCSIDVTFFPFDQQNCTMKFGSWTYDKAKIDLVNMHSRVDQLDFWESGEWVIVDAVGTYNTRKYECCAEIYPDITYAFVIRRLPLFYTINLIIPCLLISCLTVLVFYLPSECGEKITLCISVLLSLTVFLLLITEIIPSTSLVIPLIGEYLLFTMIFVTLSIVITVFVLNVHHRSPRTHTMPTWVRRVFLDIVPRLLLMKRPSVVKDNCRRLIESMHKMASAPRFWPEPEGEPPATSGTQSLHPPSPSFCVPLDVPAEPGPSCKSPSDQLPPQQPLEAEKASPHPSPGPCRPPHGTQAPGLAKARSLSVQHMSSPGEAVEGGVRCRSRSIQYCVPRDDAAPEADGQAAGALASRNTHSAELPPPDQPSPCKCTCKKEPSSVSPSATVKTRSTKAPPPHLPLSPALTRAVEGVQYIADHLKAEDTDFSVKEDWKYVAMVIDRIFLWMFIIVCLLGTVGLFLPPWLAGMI
In short: (§1)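 HEK-293 lines stably expressing human α4β2 or α3β4 nAChR, grown 24-48 h at 37 °C on poly-D-lysine in DMEM/10% FBS. Loaded with 2-4 µM Fluo-4 AM for ~0.75-1 h at room temperature in the dark, in NMDG Ringer pH 7.4. Serial log dilutions added, then peak calcium fluorescence read on FLIPR after buffer-blank subtraction.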

[3] = target: T2, Neuronal acetylcholine receptor; alpha3/beta4 (Homo sapiens, UniProt P30926+P32297); experiment: Agonist activity at recombinant human alpha-3-beta-4 nAChR expressed in HEK293 cells assessed as induction of calcium influx by FLIPR assay; type: functional, cell-based; conditions: for pEC50: read-out: EC50; for EC50: read-out: Log EC50 (converted)
T2 sequence (P30926 whole entry): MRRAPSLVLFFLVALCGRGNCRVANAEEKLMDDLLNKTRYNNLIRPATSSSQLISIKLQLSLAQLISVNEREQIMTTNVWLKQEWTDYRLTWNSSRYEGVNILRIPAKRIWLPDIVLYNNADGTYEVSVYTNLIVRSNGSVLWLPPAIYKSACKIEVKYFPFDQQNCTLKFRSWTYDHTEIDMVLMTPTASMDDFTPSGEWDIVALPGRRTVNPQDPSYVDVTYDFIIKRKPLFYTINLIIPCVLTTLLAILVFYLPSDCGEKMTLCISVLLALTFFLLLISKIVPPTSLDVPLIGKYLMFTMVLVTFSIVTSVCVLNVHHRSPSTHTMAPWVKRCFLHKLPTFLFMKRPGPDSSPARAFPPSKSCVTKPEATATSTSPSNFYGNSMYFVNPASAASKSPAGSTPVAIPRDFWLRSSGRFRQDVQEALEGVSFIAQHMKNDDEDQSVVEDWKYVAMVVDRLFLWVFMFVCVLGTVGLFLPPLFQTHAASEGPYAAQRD
T2 sequence (P32297 whole entry): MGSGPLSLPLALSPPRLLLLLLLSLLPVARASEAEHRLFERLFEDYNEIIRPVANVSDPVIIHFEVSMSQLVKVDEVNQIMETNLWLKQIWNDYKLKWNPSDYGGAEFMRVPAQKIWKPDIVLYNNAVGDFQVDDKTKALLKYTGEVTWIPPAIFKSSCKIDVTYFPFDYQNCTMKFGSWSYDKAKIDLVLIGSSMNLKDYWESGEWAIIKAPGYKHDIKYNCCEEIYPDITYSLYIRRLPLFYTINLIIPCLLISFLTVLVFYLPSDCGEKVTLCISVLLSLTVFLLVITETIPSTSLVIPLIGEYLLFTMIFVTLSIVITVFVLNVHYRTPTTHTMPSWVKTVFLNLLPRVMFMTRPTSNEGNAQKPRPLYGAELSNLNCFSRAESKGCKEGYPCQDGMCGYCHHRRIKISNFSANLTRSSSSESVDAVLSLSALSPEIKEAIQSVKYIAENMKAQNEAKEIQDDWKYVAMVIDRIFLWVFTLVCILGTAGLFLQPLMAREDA

[4] = target: T2, Neuronal acetylcholine receptor; alpha3/beta4; experiment: Agonist activity at recombinant human alpha3beta4 nAChR expressed in HEK293 cells assessed as induction of calcium influx by FLIPR assay relative to nicotine; type: functional, cell-based; in short: as §1
[5] = target: T1, Neuronal acetylcholine receptor; alpha4/beta2; experiment: Agonist activity at recombinant human alpha-4-beta-2 nAChR expressed in HEK293 cells assessed as induction of calcium influx by FLIPR assay; type: functional, cell-based; conditions: for pEC50: read-out: EC50; for EC50: read-out: Log EC50 (converted)

Row | Structure (SMILES) | pKi [1] | Log Ki [1] | Activity [2] [%] | pEC50 [3] | Activity [4] [%] | pEC50 [5] | EC50 [3] [nM] | EC50 [5] [nM]
1 | Brc1cc(N2C[C@@H]3CN[C@@H]3C2)cnc1Br | 9.52 | -9.52 | 122 | 5.89 | 90 | 5.92 | – | –
2 | Clc1cc(N2C[C@@H]3CNC[C@@H]32)cnc1Cl | 8.92 | -8.93 | 110 | 5.59 | 87 | 6.05 | – | –
3 | NC(=O)c1cc(N2C[C@H]3CNC[C@H]32)cnc1Br | 8.19 | -8.19 | 155 | 4.67 | 88 | 5.96 | 20900 | –
4 | COc1cc(N2C[C@H]3CN[C@H]3C2)cnc1Br | 10.15 | -10.15 | 159 | 7.00 | 113 | 6.70 | – | 148
5 | COc1cc(N2C[C@H]3CNC[C@H]32)cnc1Br | 9.70 | -9.68 | 118 | 5.74 | 94 | 6.05 | – | –
6 | N#Cc1cncc(N2C[C@@H]3CN[C@@H]3C2)c1 | 8.77 | -8.77 | 102 | 5.15 | 84 | 4.84 | – | 13200
7 | c1cncc(N2C[C@H]3CNC[C@H]32)c1 | 8.89 | -8.88 | 116 | 5.53 | 62 | 5.72 | 29500 | 1820
8 | COc1cncc(N2C[C@@H]3CN[C@@H]3C2)c1 | 8.52 | -8.52 | 55 | 4.32 | 44 | 4.80 | 46800 | 13200
9 | N#Cc1cncc(N2C[C@@H]3CNC[C@@H]32)c1 | 9.05 | -9.07 | 34 | 4.86 | 47 | 4.94 | 12300 | 9120
10 | Clc1cc(N2C[C@H]3CNC[C@H]32)cnc1Cl | 9.52 | -9.55 | 117 | 6.00 | 92 | 6.52 | – | 263
11 | N#Cc1cncc(N2C[C@H]3CN[C@H]3C2)c1 | 10.00 | -9.92 | 123 | 6.52 | 102 | 6.22 | – | 417
12 | Cc1ncc(N2C[C@H]3CNC[C@H]32)cc1C#N | 8.96 | -8.95 | 128 | 5.68 | 96 | 5.41 | – | 3800
13 | Clc1ccc(N2C[C@@H]3CN[C@@H]3C2)cn1 | 9.22 | -9.24 | 162 | 6.40 | 110 | 6.70 | – | 162
14 | Clc1ccc(N2C[C@H]3CNC[C@H]32)cn1 | 8.92 | -8.91 | 127 | 5.96 | 104 | 6.22 | – | 537
